Assay results as given in ChEMBL document CHEMBL4330096, “Discovery of potent and selective 5-azaindazole inhibitors of leucine-rich repeat kinase 2 (LRRK2) - Part 1” (Bioorg Med Chem Lett, 2019).

What was measured:
[1] = molecular target: T1, Ephrin type-B receptor 3 (Homo sapiens) (UniProt P54753); assay: Inhibition of EPHB3 (unknown origin) at 1 uM relative to control
T1 sequence (whole entry): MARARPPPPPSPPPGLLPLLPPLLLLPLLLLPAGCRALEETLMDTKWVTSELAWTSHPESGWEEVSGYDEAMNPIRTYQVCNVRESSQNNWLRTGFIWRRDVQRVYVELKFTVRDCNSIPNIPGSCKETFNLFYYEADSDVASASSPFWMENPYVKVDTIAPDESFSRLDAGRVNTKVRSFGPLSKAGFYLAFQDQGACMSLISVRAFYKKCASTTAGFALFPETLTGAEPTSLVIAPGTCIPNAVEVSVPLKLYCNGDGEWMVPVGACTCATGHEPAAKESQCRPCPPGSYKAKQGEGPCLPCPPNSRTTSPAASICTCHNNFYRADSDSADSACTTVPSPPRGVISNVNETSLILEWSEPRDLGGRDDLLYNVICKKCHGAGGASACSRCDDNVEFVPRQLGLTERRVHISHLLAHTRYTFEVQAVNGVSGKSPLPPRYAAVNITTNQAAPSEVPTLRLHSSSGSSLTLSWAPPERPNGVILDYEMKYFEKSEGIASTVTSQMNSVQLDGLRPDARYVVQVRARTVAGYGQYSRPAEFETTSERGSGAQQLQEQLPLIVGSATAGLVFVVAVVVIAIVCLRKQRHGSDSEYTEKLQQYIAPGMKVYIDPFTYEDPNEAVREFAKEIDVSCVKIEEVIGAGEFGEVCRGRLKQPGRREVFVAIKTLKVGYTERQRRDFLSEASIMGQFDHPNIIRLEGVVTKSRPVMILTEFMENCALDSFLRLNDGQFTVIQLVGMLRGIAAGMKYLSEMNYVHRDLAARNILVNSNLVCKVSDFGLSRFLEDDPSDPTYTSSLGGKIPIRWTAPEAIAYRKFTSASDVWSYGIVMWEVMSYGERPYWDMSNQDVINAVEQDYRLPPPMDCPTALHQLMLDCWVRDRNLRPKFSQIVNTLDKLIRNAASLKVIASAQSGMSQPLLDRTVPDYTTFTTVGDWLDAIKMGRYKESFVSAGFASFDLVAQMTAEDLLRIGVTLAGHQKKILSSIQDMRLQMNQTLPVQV
How it was run: (§1)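 Single-point screen of each compound against a panel of 59 protein kinases, at 1 or 10 μM. The panel data are also summarised as a rescaled geometric mean selectivity score.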

[2] = molecular target: Maternal embryonic leucine zipper kinase (Homo sapiens) (UniProt Q14680); assay: Inhibition of MELK (unknown origin) at 1 uM relative to control
How it was run: (§2)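 Single-concentration screen of each compound against a 59-protein-kinase panel, run at 10 µM or 1 µM. Activity relative to control is shown as a heat map across the panel.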

[3] = molecular target: Serine/threonine-protein kinase PAK 4 (Homo sapiens) (UniProt O96013); assay: Inhibition of PAK4 (unknown origin) at 1 uM relative to control; how it was run: as §2
[4] = molecular target: Mitogen-activated protein kinase 1 (Homo sapiens) (UniProt P28482); assay: Inhibition of ERK2 (unknown origin) at 1 uM relative to control; how it was run: as §1
[5] = molecular target: 3-phosphoinositide-dependent protein kinase 1 (Homo sapiens) (UniProt O15530); assay: Inhibition of PDK1 (unknown origin) at 1 uM relative to control
[6] = molecular target: Serine/threonine-protein kinase N2 (Homo sapiens) (UniProt Q16513); assay: Inhibition of PRK2 (unknown origin) at 1 uM relative to control; how it was run: as §2
[7] = molecular target: Mitogen-activated protein kinase 9 (Homo sapiens) (UniProt P45984); assay: Inhibition of JNK2 (unknown origin) at 1 uM relative to control; how it was run: as §1
[8] = molecular target: Mitogen-activated protein kinase 8 (Homo sapiens) (UniProt P45983); assay: Inhibition of JNK1 (unknown origin) at 1 uM relative to control; how it was run: as §1
[9] = molecular target: T2, Inhibitor of nuclear factor kappa-B kinase subunit beta (Homo sapiens) (UniProt O14920); assay: Inhibition of IKKb (unknown origin) at 1 uM relative to control; how it was run: as §1
T2 sequence (whole entry): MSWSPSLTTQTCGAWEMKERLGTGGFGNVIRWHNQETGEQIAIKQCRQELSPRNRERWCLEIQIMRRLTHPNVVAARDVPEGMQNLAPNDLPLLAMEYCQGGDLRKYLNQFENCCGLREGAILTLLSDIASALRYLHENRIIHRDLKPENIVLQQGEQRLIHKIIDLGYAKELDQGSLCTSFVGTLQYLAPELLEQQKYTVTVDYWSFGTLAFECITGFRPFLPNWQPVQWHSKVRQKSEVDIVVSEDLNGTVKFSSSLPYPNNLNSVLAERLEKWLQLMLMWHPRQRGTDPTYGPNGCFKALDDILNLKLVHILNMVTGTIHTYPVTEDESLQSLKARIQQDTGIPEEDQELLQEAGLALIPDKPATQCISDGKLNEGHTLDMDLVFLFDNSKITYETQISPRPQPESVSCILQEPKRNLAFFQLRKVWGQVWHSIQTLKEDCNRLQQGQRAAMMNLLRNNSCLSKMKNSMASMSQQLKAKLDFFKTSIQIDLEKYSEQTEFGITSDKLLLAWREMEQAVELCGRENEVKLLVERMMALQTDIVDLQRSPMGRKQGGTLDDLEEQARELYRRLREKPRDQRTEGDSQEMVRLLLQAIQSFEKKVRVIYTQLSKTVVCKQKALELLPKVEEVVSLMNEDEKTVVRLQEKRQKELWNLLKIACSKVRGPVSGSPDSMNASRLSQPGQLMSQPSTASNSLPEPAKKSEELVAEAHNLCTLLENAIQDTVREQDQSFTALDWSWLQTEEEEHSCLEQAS

[10] = molecular target: T3, MAP kinase-activated protein kinase 5 (Homo sapiens) (UniProt Q8IW41); assay: Inhibition of PRAK (unknown origin) at 1 uM relative to control; how it was run: as §2
T3 sequence (whole entry): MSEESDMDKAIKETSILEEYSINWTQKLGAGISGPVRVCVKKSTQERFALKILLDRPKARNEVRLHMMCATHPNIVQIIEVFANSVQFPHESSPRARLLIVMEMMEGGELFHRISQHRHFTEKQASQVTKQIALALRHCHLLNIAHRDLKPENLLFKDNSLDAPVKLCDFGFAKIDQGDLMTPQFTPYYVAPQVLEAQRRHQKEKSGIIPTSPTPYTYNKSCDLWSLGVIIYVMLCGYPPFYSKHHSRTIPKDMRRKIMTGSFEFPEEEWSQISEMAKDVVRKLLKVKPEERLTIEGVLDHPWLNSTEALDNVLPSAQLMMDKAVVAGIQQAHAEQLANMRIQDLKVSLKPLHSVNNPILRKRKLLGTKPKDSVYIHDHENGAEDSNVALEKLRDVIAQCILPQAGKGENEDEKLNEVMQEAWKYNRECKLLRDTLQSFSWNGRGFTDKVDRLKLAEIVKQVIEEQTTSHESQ

Sequence of Maternal embryonic leucine zipper kinase (Homo sapiens) (Q14680 whole entry, looked up): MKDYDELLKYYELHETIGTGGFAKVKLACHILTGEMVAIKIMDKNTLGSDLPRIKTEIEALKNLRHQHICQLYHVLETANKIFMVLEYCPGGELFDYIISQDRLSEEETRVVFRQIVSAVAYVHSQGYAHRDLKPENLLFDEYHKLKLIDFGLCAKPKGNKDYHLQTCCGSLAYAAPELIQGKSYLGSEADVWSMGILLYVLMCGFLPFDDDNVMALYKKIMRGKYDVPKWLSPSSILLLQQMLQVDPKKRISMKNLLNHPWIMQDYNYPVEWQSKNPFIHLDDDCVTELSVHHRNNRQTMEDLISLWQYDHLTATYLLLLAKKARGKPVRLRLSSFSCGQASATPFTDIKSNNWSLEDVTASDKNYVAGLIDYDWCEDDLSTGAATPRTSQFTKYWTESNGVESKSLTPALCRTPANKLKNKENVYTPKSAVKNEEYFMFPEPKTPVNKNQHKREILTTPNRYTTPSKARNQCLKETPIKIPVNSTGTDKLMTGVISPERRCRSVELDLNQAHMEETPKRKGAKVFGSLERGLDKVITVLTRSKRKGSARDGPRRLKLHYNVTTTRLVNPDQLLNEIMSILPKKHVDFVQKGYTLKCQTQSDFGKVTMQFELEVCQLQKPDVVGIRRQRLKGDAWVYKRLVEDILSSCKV
Sequence of 3-phosphoinositide-dependent protein kinase 1 (Homo sapiens) (O15530 whole entry, looked up): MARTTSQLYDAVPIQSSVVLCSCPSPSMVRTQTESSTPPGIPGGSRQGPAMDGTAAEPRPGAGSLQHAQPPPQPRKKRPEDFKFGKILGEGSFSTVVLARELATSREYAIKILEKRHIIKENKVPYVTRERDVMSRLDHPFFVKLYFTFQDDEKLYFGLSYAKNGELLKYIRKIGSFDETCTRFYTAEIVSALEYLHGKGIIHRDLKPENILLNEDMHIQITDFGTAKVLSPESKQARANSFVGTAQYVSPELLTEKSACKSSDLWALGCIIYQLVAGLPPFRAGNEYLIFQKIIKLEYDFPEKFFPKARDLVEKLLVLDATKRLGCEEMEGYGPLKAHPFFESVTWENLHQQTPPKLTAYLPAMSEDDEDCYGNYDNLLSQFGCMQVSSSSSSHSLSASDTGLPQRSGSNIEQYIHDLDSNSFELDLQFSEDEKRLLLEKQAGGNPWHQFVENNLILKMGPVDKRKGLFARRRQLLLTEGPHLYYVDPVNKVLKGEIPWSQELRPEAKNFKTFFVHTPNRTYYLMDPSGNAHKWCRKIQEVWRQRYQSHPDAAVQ
Sequence of Mitogen-activated protein kinase 9 (Homo sapiens) (P45984 whole entry, looked up): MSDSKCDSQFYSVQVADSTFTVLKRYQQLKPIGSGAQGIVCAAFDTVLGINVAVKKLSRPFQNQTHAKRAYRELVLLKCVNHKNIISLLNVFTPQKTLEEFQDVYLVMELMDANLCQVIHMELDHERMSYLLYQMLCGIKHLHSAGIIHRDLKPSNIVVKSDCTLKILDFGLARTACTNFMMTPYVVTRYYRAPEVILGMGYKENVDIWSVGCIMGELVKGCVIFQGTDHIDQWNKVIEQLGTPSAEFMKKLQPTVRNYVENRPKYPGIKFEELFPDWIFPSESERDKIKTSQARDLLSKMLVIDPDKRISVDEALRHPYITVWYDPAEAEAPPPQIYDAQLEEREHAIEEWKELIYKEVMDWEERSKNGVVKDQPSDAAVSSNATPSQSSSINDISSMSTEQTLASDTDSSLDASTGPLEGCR
Sequence of Serine/threonine-protein kinase N2 (Homo sapiens) (Q16513 whole entry, looked up): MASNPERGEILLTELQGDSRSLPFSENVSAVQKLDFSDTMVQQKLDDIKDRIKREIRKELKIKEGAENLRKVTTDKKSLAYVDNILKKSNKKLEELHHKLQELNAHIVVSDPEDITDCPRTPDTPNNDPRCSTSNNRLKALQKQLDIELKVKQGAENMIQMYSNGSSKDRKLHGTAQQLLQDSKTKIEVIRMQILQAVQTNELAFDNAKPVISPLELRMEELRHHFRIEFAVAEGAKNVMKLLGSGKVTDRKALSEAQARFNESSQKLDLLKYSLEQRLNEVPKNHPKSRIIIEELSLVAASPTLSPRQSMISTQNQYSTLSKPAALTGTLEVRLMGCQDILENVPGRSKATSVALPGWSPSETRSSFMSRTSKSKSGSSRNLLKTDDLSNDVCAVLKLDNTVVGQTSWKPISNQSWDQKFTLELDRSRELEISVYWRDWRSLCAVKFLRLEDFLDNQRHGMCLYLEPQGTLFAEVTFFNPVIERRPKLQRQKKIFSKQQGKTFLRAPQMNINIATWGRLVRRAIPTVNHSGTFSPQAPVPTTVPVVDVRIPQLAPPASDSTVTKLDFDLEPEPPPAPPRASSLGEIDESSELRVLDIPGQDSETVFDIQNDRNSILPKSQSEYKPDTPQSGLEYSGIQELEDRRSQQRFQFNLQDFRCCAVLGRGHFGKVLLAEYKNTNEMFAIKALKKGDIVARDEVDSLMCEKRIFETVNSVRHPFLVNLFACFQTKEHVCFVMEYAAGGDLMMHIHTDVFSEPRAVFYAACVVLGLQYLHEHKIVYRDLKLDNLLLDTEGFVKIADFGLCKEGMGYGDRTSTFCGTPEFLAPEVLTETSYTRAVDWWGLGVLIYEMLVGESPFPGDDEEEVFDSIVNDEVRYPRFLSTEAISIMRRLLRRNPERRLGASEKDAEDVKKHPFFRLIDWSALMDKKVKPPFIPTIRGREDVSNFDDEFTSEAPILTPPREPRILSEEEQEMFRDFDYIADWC
Sequence of Mitogen-activated protein kinase 8 (Homo sapiens) (P45983 whole entry): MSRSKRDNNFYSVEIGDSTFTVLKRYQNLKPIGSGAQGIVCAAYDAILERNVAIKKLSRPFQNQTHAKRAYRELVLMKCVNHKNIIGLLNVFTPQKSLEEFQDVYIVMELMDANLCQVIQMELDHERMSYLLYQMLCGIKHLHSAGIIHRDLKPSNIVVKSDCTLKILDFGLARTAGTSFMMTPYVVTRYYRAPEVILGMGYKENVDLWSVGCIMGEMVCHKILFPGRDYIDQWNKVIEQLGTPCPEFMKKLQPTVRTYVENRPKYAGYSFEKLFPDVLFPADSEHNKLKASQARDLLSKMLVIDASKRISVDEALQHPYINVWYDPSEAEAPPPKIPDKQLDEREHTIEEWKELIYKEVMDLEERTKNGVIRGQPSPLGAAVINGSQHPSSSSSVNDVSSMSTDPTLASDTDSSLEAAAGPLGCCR
Sequence of Mitogen-activated protein kinase 1 (Homo sapiens) (P28482 whole entry): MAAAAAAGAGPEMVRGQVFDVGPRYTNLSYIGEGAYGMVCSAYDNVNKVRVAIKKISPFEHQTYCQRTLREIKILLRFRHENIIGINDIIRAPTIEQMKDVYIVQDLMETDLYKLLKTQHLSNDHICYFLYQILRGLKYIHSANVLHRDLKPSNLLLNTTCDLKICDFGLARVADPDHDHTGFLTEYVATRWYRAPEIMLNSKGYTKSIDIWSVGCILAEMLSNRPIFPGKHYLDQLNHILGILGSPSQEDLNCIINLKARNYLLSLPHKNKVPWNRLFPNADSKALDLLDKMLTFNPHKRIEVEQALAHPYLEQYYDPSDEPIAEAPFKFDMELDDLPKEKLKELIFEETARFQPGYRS
Sequence of Serine/threonine-protein kinase PAK 4 (Homo sapiens) (O96013 whole entry, looked up): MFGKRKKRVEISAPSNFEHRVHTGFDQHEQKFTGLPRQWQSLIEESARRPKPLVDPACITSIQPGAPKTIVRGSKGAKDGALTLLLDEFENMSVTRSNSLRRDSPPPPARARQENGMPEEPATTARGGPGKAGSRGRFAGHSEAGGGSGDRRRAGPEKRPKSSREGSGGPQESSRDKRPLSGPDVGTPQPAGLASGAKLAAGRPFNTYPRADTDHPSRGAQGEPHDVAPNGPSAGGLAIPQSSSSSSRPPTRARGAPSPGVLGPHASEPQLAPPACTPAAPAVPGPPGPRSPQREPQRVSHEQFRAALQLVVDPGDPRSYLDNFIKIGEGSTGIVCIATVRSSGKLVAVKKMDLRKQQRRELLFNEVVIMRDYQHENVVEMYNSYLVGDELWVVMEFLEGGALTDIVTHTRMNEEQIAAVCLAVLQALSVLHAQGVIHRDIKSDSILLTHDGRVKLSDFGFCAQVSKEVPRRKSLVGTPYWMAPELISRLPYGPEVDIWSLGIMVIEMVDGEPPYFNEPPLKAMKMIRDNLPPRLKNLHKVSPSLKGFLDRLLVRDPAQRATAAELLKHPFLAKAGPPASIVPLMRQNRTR

Structure (SMILES)	inhibition [1]	inhibition [2]	inhibition [3]	inhibition [4]	inhibition [5]	inhibition [6]	inhibition [7]	inhibition [8]	inhibition [9]	inhibition [10]
c1cc(-c2n[nH]c3ccnc(OC4CCOCC4)c23)cc(N2CCOCC2)n1	0%	79%	0%	51%	0%	0%	43%	47%	0%	4%
CC(C)n1cc(-c2n[nH]c3ccnc(OC4CCOCC4)c23)cn1	0%	84%	46%	49%	5%	24%	29%	27%	3%	19%
